In data set [1] the target is T1, Histamine H3 receptor (Homo sapiens, UniProt Q9Y5N1). The data set is described as follows: Displacement of [3H]NAMH from human histamine H3 receptor expressed in CHO cells. Format: cell-based. The method in brief:
(§1)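 Radioligand displacement of [³H]NAMH from membranes isolated from CHO cells transfected with cloned human H₃ or rat H₃ receptors.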

In data set [2] the target is Histamine H3 receptor (Rattus norvegicus, UniProt Q9QYN8). The data set is described as follows: Displacement of [3H]NAMH from rat histamine H3 receptor expressed in CHO cells. It counts as cell-based. In a few lines: as §1
For data set [3], the target named is T1, Histamine H3 receptor. The data set is described as follows: Inverse agonist activity at human histamine H3 receptor assessed as inhibition of R-alpha-methylhistamine-induced [35S]GTPgammaS binding. It counts as functional.
Data set [4] is described as follows: Apparent permeability across human Caco2 cells. It counts as ADME, cell-based. The settings on record: Caco-2. A general note: Caco-2 monolayers are a common model of the intestinal barrier.
The nature of data set [5]: Aqueous solubility of the compound at pH 2. Format: physicochemical. The settings on record: aqueous medium.
Data set [6] in a line: Aqueous solubility of the compound at pH 7.4. Format: physicochemical. As to conditions: aqueous medium.
The nature of data set [7]: Half life in human liver microsomes. It counts as ADME, Microsome.
Data set [8] can be described thus: Half life in rat liver microsomes. It counts as ADME, Microsome. (Liver microsomes are vesicles of endoplasmic reticulum, rich in cytochrome P450 enzymes.)
Data set [9] in a line: Half life in dog liver microsomes. It counts as ADME, Canis lupus familiaris, Microsome.
A short description of data set [10]: Half life in monkey liver microsomes. Format: ADME, Macaca mulatta, Microsome. The settings on record: rhesus monkey.
Data set [11] addresses T2, Cytochrome P450 1A2 (Homo sapiens, UniProt P05177).
T2 sequence (P05177 whole entry): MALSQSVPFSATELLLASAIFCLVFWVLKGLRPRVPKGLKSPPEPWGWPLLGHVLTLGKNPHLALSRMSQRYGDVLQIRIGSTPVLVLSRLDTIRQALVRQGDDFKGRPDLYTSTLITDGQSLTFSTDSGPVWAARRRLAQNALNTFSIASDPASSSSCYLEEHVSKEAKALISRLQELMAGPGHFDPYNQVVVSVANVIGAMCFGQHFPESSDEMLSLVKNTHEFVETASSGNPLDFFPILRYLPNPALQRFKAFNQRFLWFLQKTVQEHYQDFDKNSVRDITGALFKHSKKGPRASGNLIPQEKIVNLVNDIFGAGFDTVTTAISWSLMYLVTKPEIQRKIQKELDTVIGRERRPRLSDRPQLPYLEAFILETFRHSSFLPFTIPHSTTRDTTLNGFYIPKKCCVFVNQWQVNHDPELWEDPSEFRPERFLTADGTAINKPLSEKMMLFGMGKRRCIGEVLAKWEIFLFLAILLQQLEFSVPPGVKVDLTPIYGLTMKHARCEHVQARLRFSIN
The data set is described as follows: Inhibition of CYP1A2. It counts as ADME.

Data set [12] addresses Cytochrome P450 2C9 (Homo sapiens, UniProt P11712). The data set is described as follows: Inhibition of CYP2C9. Format: ADME.
Data set [13] deals with Cytochrome P450 2C19 (Homo sapiens, UniProt P33261). The data set is described as follows: Inhibition of CYP2C19. Format: ADME.
Data set [14] deals with Cytochrome P450 2D6 (Homo sapiens, UniProt P10635). The data set is described as follows: Inhibition of CYP2D6. Format: ADME.
Data set [15] concerns the target Cytochrome P450 3A4 (Homo sapiens, UniProt P08684). The data set is described as follows: Inhibition of CYP3A4. Format: ADME.
Data set [16] has as its target Histamine H1 receptor (Homo sapiens) (UniProt P35367). The data set is described as follows: Inhibition of human histamine H1 receptor at 10 uM.
The target of data set [17] is Histamine H2 receptor (Homo sapiens) (UniProt P25021). The data set is described as follows: Inhibition of human histamine H2 receptor at 10 uM.
The target of data set [18] is Histamine H4 receptor (Homo sapiens) (UniProt Q9H3N8). The data set is described as follows: Inhibition of human histamine H4 receptor at 10 uM.
Data set [19] deals with Sodium-dependent dopamine transporter (Homo sapiens) (UniProt Q01959). The data set is described as follows: Inhibition of DAT at 10 uM.
The target of data set [20] is Voltage-gated inwardly rectifying potassium channel KCNH2 (Homo sapiens, UniProt Q12809). The data set is described as follows: Inhibition of human Erg by patch clamp assay. Background: The patch-clamp technique gives a direct electrical read-out from membranes.
Data set [21] in a line: Half life in rat at 1 mg/kg, iv. It counts as ADME, organism-based. The arrangement: dose 1 mg/kg, route intravenous. As to conditions: in vivo. In a few lines:
(§2)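 Rat PK: iv dose with vehicle 3% DMSO, 30% solutol, 67% phosphate buffered saline. Oral 5 mg/kg dose with vehicle 50% Tween 80, 40% propylene carbonate, 10% propylene glycol.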

The nature of data set [22]: Volume of distribution in rat at 1 mg/kg, iv. Format: ADME, organism-based. Also on record: dose 1 mg/kg, route intravenous. As to conditions: in vivo. In a few lines: as §2
Data set [23] in a line: Clearance in rat at 1 mg/kg, iv. Also on record: dose 1 mg/kg, route intravenous. It counts as ADME, organism-based. The settings on record: in vivo. In a few lines:
as §2

Data set [24] is described as follows: Cmax in rat at 5 mg/kg, po. It counts as ADME, organism-based. Also on record: dose 5 mg/kg, route oral. The settings on record: in vivo.
Data set [25] is described as follows: Oral bioavailability in rat at 5 mg/kg. It counts as ADME, organism-based. The settings on record: in vivo. In a few lines:
as §2

Data set [26] can be described thus: Drug uptake in rat brain at 5 mg/kg, po measured after 6 hrs. Format: ADME, organism-based. The arrangement: dose 5 mg/kg, route oral. As to conditions: read-out: Drug uptake. In a few lines: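 Rats given 5 mg/kg po in 50% Tween 80, 40% propylene carbonate, 10% propylene glycol. Brain concentration determined 6 h after dosing.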
Data set [27] is described as follows: Ratio drug uptake in brain to plasma of rat at 10 mg/kg, ip measured after 6 hrs. Format: ADME, organism-based. Also on record: dose 10 mg/kg, route intraperitoneal. The settings on record: read-out: BPR.

The structures appear in SMILES notation.

Sequence of Histamine H3 receptor (Rattus norvegicus, UniProt Q9QYN8) (Q9QYN8 whole entry): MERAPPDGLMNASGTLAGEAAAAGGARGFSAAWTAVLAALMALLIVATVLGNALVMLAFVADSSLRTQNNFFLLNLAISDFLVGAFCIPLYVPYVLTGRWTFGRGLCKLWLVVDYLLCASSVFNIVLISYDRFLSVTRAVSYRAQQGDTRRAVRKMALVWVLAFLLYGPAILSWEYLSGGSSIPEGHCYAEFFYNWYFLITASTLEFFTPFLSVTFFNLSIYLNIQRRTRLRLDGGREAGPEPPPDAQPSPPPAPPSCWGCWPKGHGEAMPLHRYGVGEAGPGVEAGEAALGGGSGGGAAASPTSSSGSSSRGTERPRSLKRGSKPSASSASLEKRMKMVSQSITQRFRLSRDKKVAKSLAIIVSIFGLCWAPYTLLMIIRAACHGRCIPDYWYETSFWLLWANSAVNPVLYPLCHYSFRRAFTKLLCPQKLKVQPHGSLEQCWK
T1 sequence (Q9Y5N1 whole entry): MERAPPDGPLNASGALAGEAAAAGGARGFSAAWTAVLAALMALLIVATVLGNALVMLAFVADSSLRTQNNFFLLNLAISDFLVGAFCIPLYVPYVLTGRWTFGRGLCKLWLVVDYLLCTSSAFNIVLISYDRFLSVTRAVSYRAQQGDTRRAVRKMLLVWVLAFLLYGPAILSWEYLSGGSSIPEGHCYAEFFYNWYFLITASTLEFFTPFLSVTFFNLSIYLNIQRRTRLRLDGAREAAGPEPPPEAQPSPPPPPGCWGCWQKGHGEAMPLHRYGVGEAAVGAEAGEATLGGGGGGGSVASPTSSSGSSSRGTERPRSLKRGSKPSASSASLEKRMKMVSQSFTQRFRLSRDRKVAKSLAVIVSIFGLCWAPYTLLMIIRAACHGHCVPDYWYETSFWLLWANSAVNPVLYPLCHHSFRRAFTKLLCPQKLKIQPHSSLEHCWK
Sequence of Voltage-gated inwardly rectifying potassium channel KCNH2 (Q12809 whole entry): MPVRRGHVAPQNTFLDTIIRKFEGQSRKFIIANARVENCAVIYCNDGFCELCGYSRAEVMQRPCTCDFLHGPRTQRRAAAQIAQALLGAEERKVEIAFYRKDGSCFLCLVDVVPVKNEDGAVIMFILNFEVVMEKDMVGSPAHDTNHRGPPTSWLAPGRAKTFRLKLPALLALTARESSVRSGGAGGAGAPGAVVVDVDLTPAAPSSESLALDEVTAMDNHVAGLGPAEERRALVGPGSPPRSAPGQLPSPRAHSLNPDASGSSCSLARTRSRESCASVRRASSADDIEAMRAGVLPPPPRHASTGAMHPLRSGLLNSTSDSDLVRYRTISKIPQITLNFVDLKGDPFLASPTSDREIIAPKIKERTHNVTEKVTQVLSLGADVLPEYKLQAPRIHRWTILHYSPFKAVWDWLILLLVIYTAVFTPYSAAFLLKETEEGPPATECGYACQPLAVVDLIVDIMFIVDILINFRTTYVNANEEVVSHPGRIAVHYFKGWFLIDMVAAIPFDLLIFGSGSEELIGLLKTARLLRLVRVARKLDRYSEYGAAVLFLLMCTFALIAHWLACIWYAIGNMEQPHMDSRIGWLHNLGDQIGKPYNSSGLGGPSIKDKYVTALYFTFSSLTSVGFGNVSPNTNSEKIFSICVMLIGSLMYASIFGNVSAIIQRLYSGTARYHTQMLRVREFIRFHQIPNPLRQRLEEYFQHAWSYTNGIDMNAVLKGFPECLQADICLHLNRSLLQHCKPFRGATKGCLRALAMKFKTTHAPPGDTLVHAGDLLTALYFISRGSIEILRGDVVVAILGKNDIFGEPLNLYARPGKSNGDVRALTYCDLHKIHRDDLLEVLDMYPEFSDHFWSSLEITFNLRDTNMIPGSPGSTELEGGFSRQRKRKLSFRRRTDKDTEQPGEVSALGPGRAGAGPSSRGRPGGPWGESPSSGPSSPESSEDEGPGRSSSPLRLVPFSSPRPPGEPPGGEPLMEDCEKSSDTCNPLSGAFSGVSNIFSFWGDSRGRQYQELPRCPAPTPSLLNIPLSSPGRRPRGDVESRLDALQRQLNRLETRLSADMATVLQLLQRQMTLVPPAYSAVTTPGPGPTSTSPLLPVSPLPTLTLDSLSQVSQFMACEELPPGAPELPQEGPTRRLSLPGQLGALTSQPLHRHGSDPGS
Sequence of Histamine H2 receptor (Homo sapiens) (P25021 whole entry): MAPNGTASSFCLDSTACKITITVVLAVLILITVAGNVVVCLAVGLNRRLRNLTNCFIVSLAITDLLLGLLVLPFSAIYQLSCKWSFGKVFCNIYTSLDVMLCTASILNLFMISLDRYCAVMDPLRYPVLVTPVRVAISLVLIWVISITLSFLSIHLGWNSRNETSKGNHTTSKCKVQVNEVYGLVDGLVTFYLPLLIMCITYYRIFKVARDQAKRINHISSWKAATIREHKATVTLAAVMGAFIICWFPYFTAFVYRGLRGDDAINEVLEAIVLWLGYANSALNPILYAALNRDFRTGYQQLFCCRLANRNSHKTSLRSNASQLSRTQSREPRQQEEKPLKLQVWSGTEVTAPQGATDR
Sequence of Histamine H4 receptor (Homo sapiens) (Q9H3N8 whole entry): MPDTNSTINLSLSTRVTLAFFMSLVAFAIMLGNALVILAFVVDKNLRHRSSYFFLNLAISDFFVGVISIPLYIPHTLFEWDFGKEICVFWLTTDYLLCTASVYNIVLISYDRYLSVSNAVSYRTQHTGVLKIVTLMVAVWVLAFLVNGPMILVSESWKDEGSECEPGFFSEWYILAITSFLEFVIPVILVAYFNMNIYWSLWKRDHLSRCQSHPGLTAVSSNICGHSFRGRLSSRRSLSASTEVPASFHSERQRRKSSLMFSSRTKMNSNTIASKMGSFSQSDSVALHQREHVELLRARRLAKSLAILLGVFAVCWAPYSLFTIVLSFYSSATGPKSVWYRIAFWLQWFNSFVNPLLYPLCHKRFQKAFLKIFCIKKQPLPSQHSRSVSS
Sequence of Cytochrome P450 3A4 (P08684 whole entry): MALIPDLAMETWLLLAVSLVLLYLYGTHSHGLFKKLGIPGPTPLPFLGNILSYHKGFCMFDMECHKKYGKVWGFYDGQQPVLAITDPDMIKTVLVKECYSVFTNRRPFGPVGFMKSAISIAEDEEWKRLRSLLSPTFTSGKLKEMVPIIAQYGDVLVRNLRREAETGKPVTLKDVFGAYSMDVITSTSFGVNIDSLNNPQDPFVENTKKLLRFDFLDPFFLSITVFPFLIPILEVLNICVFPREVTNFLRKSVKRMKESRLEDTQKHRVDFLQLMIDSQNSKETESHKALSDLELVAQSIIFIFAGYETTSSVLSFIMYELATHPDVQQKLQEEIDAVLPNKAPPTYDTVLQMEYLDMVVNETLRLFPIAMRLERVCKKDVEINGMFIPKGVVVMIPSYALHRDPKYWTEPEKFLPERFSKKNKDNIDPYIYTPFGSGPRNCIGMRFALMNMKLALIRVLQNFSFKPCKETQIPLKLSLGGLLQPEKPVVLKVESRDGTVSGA
Sequence of Sodium-dependent dopamine transporter (Homo sapiens) (Q01959 whole entry): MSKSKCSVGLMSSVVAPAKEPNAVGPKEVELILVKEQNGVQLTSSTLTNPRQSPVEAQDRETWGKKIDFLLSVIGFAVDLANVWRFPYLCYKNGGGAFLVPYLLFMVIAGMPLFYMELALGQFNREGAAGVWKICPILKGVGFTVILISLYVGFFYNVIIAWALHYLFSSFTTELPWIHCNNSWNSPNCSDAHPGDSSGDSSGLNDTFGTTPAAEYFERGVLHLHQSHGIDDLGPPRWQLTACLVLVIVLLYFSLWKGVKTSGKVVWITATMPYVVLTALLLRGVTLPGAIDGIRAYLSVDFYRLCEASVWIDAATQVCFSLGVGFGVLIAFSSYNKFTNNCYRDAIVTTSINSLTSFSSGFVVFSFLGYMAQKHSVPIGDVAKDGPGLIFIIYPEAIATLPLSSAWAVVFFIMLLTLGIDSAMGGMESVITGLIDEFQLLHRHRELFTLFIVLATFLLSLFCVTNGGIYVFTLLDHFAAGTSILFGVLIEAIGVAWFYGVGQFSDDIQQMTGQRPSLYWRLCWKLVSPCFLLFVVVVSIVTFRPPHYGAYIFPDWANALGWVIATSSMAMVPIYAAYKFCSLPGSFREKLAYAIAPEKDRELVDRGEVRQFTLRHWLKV
Sequence of Cytochrome P450 2C19 (P33261 whole entry): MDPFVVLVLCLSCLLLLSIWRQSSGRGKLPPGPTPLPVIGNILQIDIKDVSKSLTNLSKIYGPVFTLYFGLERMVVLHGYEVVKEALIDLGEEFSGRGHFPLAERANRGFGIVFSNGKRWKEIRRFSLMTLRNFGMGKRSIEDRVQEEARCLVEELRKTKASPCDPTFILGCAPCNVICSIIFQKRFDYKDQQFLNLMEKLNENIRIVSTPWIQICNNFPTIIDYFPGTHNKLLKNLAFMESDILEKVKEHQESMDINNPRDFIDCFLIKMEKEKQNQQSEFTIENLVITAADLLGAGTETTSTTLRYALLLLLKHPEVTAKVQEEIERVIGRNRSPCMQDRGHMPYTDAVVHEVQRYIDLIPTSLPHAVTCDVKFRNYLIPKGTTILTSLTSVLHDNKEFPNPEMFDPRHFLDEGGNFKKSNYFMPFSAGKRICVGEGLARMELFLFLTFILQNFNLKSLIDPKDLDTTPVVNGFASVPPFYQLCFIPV
Sequence of Cytochrome P450 2C9 (P11712 whole entry): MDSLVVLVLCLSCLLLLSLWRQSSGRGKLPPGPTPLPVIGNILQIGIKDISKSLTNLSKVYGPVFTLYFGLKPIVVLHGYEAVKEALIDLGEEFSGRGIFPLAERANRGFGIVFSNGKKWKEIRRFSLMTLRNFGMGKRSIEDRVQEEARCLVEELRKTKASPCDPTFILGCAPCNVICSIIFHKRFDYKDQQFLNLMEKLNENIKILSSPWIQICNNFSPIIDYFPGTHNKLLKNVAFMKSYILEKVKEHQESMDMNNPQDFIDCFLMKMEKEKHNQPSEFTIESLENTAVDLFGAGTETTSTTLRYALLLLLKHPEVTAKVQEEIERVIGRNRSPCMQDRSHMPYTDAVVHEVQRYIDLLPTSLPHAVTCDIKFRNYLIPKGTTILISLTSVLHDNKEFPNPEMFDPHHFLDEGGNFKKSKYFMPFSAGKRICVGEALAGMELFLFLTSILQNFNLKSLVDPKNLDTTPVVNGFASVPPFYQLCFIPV

For the molecule `O=c1ccc(-c2ccc(OC3CCN(C4CCCC4)CC3)cc2)n[nH]1`, the Ki was 5.1 nM in data set [1] and 7 nM in [2].
Take `CC1(C)CC(c2ccc(OC3CCN(C4CCC4)CC3)nc2)=NNC1=O`: the inhibitory constant (Ki) was 12 nM in data set [1] and 28 nM in [2].
`CC1(C)CC(c2ccc(OC3CCN(C4CCC4)CC3)c(F)c2)=NNC1=O`: the Ki in data set [1] came out at 7.1 nM; in data set [2] it was 7.2 nM.
In the case of `Cn1nc(-c2ccc(OC3CCN(C4CCCC4)CC3)nc2)ccc1=O`, the Ki in data set [1] turned out to be 5.9 nM; in data set [2] it was 12 nM.
In the case of `CC(C)n1nc(-c2ccc(OC3CCN(C4CCC4)CC3)nc2)ccc1=O`, the Ki came out at 6.5 nM in data set [1] and 9.4 nM in data set [2].
Consider `O=C1CCC(c2ccc(OC3CCN(C4CCC4)CC3)cc2)=NN1`, for which the Ki came out at 3.7 nM in data set [1] and 6.7 nM in data set [2].
For `O=c1ccc(-c2ccc(OC3CCN(C4CCC4)CC3)cc2)n[nH]1`, the Ki amounted to 1.9 nM in [1] and 2.2 nM in data set [2]. The EC50 in data set [3] came to 1.1 nM. Besides, the Papp in data set [4] came out at 165 nm/s. The solubility in data set [5] and in data set [6] was over 1 mg/mL each time. Besides, the half-life in [7] is over 40 min; in data set [8] it was over 40 min; in data set [9] it was over 40 min; in data set [10] it was over 40 min; in data set [21], 138 min. In addition, the IC50 is over 30000 nM in data set [11]; over 30000 nM in data set [12]; over 30000 nM in data set [13]; over 30000 nM in data set [14]; over 30000 nM in data set [15]; 8000 nM in data set [20]. Further, the inhibition in data set [16] was under 10%; in [17] it was under 10%; in data set [18], under 10%; in data set [19], 63%. The molecule also had a Vd in data set [22] of 2.5 L/kg. In data set [23], this molecule returned a clearance of 0.78 L/h/kg. The Cmax in [24] was 0.441 µg/mL. The molecule further showed a bioavailability in data set [25] of 35%. Besides, the concentration at 6 h in [26] stood at 1.4 µM. Also, in data set [27], the Kp at 6 h stood at 1.9.
Consider `CC(C)N1CCC(Oc2ccc(-c3ccc(=O)n(C)n3)cc2)CC1`, for which the Ki is 9.2 nM in [1] and 46 nM in data set [2].
Turning to `O=c1ccc(-c2ccc(OC3CCN(C4CCC4)CC3)nc2)nn1-c1ccccn1`, the Ki stood at 34 nM in data set [1] and 82 nM in [2].
On to `O=c1ccc(-c2ccc(OC3CCN(C4CCC4)CC3)nc2)n[nH]1`, for which the results for the Ki in data set [1] and in data set [2] were 6.3 nM and 19 nM, respectively. For the same molecule, the half-maximal inhibitory concentration (IC50) in [20] is 9000 nM. Besides, in [25], the bioavailability was found to be 21%.

The term Ki denotes the dissociation constant of the complex between target and ligand, obtained from inhibition or displacement. For orientation: EC50 means the concentration at which the effect is half-maximal. For orientation: Papp means a coefficient for how fast a substance crosses the barrier. In general, solubility refers to the concentration that dissolves in the medium under given conditions. By half-life is commonly meant the time in which the quantity being followed falls by half. For orientation: IC50 means the point on the concentration scale where inhibition reaches its midpoint. A word on the inhibition: it is the drop in the measured response relative to a control, in per cent. By Vd is commonly meant the apparent volume that relates the amount in the body to the concentration in plasma or blood. Broadly, the clearance is the volume of plasma or blood freed of the substance per unit of time. A word on the Cmax: it is the maximum level reached in the sampled fluid or tissue. For orientation: bioavailability means dose-corrected exposure relative to a reference, in per cent.

For the origin of these results see ChEMBL document CHEMBL1949660 (Bioorg Med Chem Lett, 2012).
